Published values collected from several papers.
CDK16: Cyclin-dependent kinase 16 (CDK16, Homo sapiens, UniProt Q00536)
CDK16 with cyclin Y: Cyclin-dependent kinase 16, with cyclin Y (CDK16, Homo sapiens, UniProt Q00536)

SMILES | target | assay | conditions | quantity | value
Cn1c2c(c3ccc(Cl)c(Cl)c31)C(C#N)C1(CCCCC1)NC2=O (racemic) | CDK16 | thermal stability, DSF | 10 µM | ΔTm | 0.6 °C
CCS(=O)(=O)c1cc2cc(C[C@](O)(CC(C)(C)c3ccc(F)cc3C(N)=O)C(F)(F)F)[nH]c2cn1 | CDK16 | cell-free assay, competition with immobilised ligand | 1 µM | remaining binding | 100%
CC(C)(C)c1nc(-c2cccc(NS(=O)(=O)c3c(F)cccc3F)c2F)c(-c2ccnc(N)n2)s1 | CDK16 with cyclin Y | enzyme activity, inhibitor, radiometric | 1 µM | remaining activity | 53%
O=C(CSc1nc2nccnc2c(=O)n1CCc1ccccc1)Nc1nccs1 | CDK16 with cyclin Y | enzyme activity, inhibitor | 10 µM | inhibition | -7%
Cc1ccc(C(=O)NCc2ccsc2)cc1C#Cc1cn(C(C)C)c2ncnc(N)c12 | CDK16 with cyclin Y | enzyme activity, inhibitor | 1 µM | activity vs control | 101%
CNC(=O)Nc1ccc2c(c1)CC[C@@]21OC(=O)N(CC(=O)N(Cc2ccc(F)cc2)[C@@H](C)C(F)(F)F)C1=O | CDK16 | cell-free assay, competition with immobilised ligand | 1 µM | remaining binding | 75%
Cn1c2c(c3ccc(Cl)c(Cl)c31)C(C#N)C(C)(C)NC2=O (stereo not drawn) | CDK16 | thermal stability, DSF | 10 µM | ΔTm | 0.7 °C
COc1cccc2c(NCc3ccccc3)nc(-n3c(N)nc4ccccc43)nc12 | CDK16 | target engagement in cells, inhibitor, chemoproteomics | 20 mM | inhibition | -2.7%
CN([C@@H]1CCc2c(CC(=O)O)c3cc(S(C)(=O)=O)ccc3n2C1)S(=O)(=O)c1ccc(F)cc1 | CDK16 | cell-free assay, competition with immobilised ligand | 1 µM | remaining binding | 84%
Cn1c2c(c3ccc(Cl)c(Cl)c31)C(C#N)C1(CCN(C(=O)OC(C)(C)C)CC1)NC2=O (racemic) | CDK16 | thermal stability, DSF | 10 µM | ΔTm | 0 °C
CO[C@@H](C)c1c(Nc2ccc([C@@H](N(C)C(=O)C3CCS(=O)(=O)CC3)C(F)(F)F)cc2)cnc2cc(Cl)nn12 | CDK16 | cell-free assay, competition with immobilised ligand | 1 µM | remaining binding | 72%
CCN1CCC2(CC1)NC(=O)c1c(c3ccc(Cl)c(Cl)c3n1C)C2C#N (racemic) | CDK16 | thermal stability, DSF | 10 µM | ΔTm | 0 °C
